Laboratory results reported in ChEMBL document CHEMBL3112499, “Identification of potent CNS-penetrant thiazolidinones as novel CGRP receptor antagonists” (Bioorg Med Chem Lett, 2014).

Columns and labels:
[1] = target: T1, Calcitonin gene-related peptide type 1 receptor (Homo sapiens, UniProt O60894+Q16602); experiment: Displacement of [125I]CGRP from CGRP receptor in human SK-N-MC cell membranes preincubated for 30 mins followed by radioligand addition measured after 2 hrs by liquid scintillation counting
[2] = target: T1, Calcitonin gene-related peptide type 1 receptor; experiment: Antagonist activity at CGRP receptor in human SK-N-MC cells assessed as inhibition of CGRP-stimulated cAMP production preincubated for 30 mins followed by CGRP addition measured after 3 hrs by beta-lactamase reporter gene-based FRET assay; assay type: functional, cell-based
Procedure, shortened: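 SK-N-MC cells (endogenous CGRP receptor) transduced with retroviral cAMP-responsive-promoter β-lactamase reporter; 30,000 cells/well grown overnight in MEM+10% FBS, 37 °C, 5% CO2. Medium swapped to MEM+1% FBS with compound, 30 min pre-incubation; CGRP added (final 200 pM), 3 h at 37 °C. CCF4/AM FRET substrate added, 2 h at room temperature, fluorescence read; n ≥ 3.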

[3] = Ratio of drug level in brain to plasma in rat administered as iv bolus measured after 0.25 to 1 hr post dosing; assay type: ADME, organism-based; conditions: brain and plasma, read-out: BPR
Procedure, shortened: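 Rats given an iv bolus; brain and plasma levels taken at 0.25 or 1 h post-dose to give the brain/plasma ratio; mean of n = 3.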

Rattus norvegicus [4] = experiment: Cmax in rat at 10 mg/kg, po; assay type: ADME, organism-based; set-up: dose 10 mg/kg, route oral; conditions: in vivo
Procedure, shortened: (§1)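 Rats dosed orally at 10 mg/kg, in suspension vehicle or in 40% PEG400/10% TPGS/water depending on compound; mean of n = 3.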

Rattus norvegicus [5] = experiment: AUC in rat at 10 mg/kg, po; assay type: ADME, organism-based, Plasma; set-up: dose 10 mg/kg, route oral; conditions: in vivo; procedure, shortened: as §1
Rattus norvegicus [6] = experiment: Oral bioavailability in rat at 10 mg/kg; assay type: ADME, organism-based; conditions: in vivo; procedure, shortened: as §1
[7] = Clearance in iv dosed rat; assay type: ADME, organism-based; conditions: in vivo
Rattus norvegicus [8] = experiment: Cmax in po dosed rat; assay type: ADME, organism-based; set-up: route oral; conditions: in vivo
Rattus norvegicus [9] = experiment: AUC in po dosed rat; assay type: ADME, organism-based, Plasma; conditions: in vivo
[10] = Oral bioavailability in rat; assay type: ADME, organism-based; conditions: in vivo
Rattus norvegicus [11] = experiment: Cmax in rat at 30 mg/kg, po; assay type: ADME, organism-based; set-up: dose 30 mg/kg, route oral; conditions: in vivo
Procedure, shortened: (§2)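 Rats dosed at 30 mg/kg in 10% TPGS suspension; mean of n = 3.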

Rattus norvegicus [12] = experiment: AUC in rat at 30 mg/kg, po; assay type: ADME, organism-based, Plasma; set-up: dose 30 mg/kg, route oral; conditions: in vivo; procedure, shortened: as §2
Rattus norvegicus [13] = experiment: Oral bioavailability in rat at 30 mg/kg; assay type: ADME, organism-based; conditions: in vivo; procedure, shortened: as §2

T1 sequence (Q16602 whole entry, one chain of several): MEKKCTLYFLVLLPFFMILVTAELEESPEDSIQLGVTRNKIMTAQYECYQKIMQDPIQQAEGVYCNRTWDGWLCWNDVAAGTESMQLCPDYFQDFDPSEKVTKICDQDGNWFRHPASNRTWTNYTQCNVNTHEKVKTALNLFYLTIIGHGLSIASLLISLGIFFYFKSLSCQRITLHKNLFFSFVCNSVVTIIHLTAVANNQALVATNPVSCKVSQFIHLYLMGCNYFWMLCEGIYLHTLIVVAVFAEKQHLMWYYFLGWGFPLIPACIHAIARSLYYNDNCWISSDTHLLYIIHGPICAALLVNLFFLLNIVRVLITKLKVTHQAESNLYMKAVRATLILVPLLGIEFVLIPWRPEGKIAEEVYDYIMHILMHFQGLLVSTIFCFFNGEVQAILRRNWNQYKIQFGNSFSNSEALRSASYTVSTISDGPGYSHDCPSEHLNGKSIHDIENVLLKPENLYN

Row | SMILES | Ki [1] | IC50 [2] | also measured
1 | CC(C)(C)CCN1C(=O)C(CC(=O)N2CCC(N3Cc4ccccc4NC3=O)CC2)SC1c1ccccc1N1CCOCC1 (configuration not stated) | 52 nM | 160 nM | –
2 | CCCCN1C(=O)C(CC(=O)N2CCC(N3Cc4ccccc4NC3=O)CC2)SC1c1ccccc1 (configuration not stated) | 64 nM | 320 nM | –
3 | O=C(CC1SC(c2ccccc2)N(C2CCCCC2)C1=O)N1CCC(N2Cc3ccccc3NC2=O)CC1 (configuration not stated) | 88 nM | 710 nM | –
4 | CC(C)(C)CCN1C(=O)C(CC(=O)N2CCC(N3Cc4ccccc4NC3=O)CC2)SC1c1ccccc1N1CCN(CCO)CC1 (configuration not stated) | 8 nM | 36 nM | –
5 | O=C(CC1SC(c2ccccc2)N(Cc2cccnc2)C1=O)N1CCC(N2Cc3ccccc3NC2=O)CC1 (configuration not stated) | 260 nM | 800 nM | –
6 | O=C(CC1SC(c2ccccc2)N(Cc2ccc(F)cc2)C1=O)N1CCC(N2Cc3ccccc3NC2=O)CC1 (configuration not stated) | 56 nM | 750 nM | –
7 | CC(C)(C)CCN1C(=O)C(CC(=O)N2CCC(N3Cc4ccccc4NC3=O)CC2)SC1c1c(F)cccc1F (configuration not stated) | 59 nM | 170 nM | –
8 | CN1CCN(c2ccc(F)cc2C2SC(CC(=O)N3CCC(N4CCc5ccccc5NC4=O)CC3)C(=O)N2CCC(C)(C)C)CC1 (configuration not stated) | 14 nM | 72 nM | –
9 | CN1C(=O)C(CC(=O)N2CCC(N3Cc4ccccc4NC3=O)CC2)SC1c1ccccc1 (configuration not stated) | 203 nM | 4470 nM | –
10 | CC(C)(C)CCN1C(=O)[C@H](CC(=O)N2CCC(N3CCc4ccccc4NC3=O)CC2)S[C@@H]1c1cccc(F)c1N1CCN(C(C)(C)C)CC1 | – | – | Kp [3]: 0.53; Cmax (Rattus norvegicus [4]): 410 ng/mL; AUC (Rattus norvegicus [5]): 530 ng·h/mL; F (Rattus norvegicus [6]): 13%
11 | CC(C)CN1C(=O)C(CC(=O)N2CCC(N3Cc4ccccc4NC3=O)CC2)SC1c1ccccc1 (configuration not stated) | 32 nM | 370 nM | –
12 | CC(C)(C)CCN1C(=O)C(CC(=O)N2CCC(N3Cc4ccccc4NC3=O)CC2)SC1c1ccccc1-n1cccn1 (configuration not stated) | 40 nM | 62 nM | –
13 | CC(C)N1C(=O)C(CC(=O)N2CCC(N3Cc4ccccc4NC3=O)CC2)SC1c1ccccc1 (configuration not stated) | 115 nM | 1500 nM | –
14 | O=C(CC1SC(c2ccccc2)N(C2CC2)C1=O)N1CCC(N2Cc3ccccc3NC2=O)CC1 (configuration not stated) | 865 nM | 5150 nM | –
15 | CC(c1ccccc1)N1C(=O)C(CC(=O)N2CCC(N3Cc4ccccc4NC3=O)CC2)SC1c1ccccc1 (configuration not stated) | 297 nM | 940 nM | –
16 | CCCCN1CCN(c2ccccc2C2SC(CC(=O)N3CCC(N4Cc5ccccc5NC4=O)CC3)C(=O)N2CCC(C)(C)C)CC1 (configuration not stated) | 3 nM | 44 nM | –
17 | CN1CCN(c2ccccc2C2SC(CC(=O)N3CCC(N4CCc5ccccc5NC4=O)CC3)C(=O)N2CCC(C)(C)C)CC1 (configuration not stated) | 2 nM | 19 nM | –
18 | CC(C)CCN1C(=O)C(CC(=O)N2CCC(N3Cc4ccccc4NC3=O)CC2)SC1c1ccccc1 (racemic) | 32 nM | 370 nM | –
19 | CCN(CC)CCN1C(=O)C(CC(=O)N2CCC(N3Cc4ccccc4NC3=O)CC2)SC1c1ccccc1 (configuration not stated) | 303 nM | 4880 nM | –
20 | O=C(N[C@@H]1CC[C@@H](c2cccc(F)c2F)CN(CC(F)(F)F)C1=O)N1CCC(n2c(=O)[nH]c3ncccc32)CC1 [TELCAGEPANT] | – | – | Kp [3]: 0.03; Cmax (Rattus norvegicus [4]): 550 ng/mL; AUC (Rattus norvegicus [5]): 3320 ng·h/mL; F (Rattus norvegicus [6]): 45%
21 | NCCCC[C@H](NC(=O)[C@@H](Cc1cc(Br)c(O)c(Br)c1)NC(=O)N1CCC(N2Cc3ccccc3NC2=O)CC1)C(=O)N1CCN(c2ccncc2)CC1 [OLCEGEPANT] | – | – | Kp [3]: < 0.03; clearance [7]: 65 mL/min/kg; Cmax (Rattus norvegicus [8]): 870 ng/mL; AUC (Rattus norvegicus [9]): 260 ng·h/mL; bioavailability [10]: < 1%
22 | CN1CCN(c2c(F)cccc2C2SC(CC(=O)N3CCC(N4CCc5ccccc5NC4=O)CC3)C(=O)N2CCC(C)(C)C)CC1 (configuration not stated) | 0.5 nM | 3 nM | –
23 | O=C(CC1SC(c2ccccc2)N(CC(F)(F)F)C1=O)N1CCC(N2Cc3ccccc3NC2=O)CC1 (configuration not stated) | 763 nM | 4540 nM | –

Row | SMILES | Ki [1] | IC50 [2] | also measured
24 | CC(C)(C)CN1C(=O)C(CC(=O)N2CCC(N3Cc4ccccc4NC3=O)CC2)SC1c1ccccc1 (configuration not stated) | 9 nM | 250 nM | –
25 | CC(C)(C)N1C(=O)C(CC(=O)N2CCC(N3Cc4ccccc4NC3=O)CC2)SC1c1ccccc1 (configuration not stated) | 1880 nM | 7600 nM | –
26 | CCN1CCN(c2c(F)cccc2C2SC(CC(=O)N3CCC(N4CCc5ccccc5NC4=O)CC3)C(=O)N2CCC(C)(C)C)CC1 (configuration not stated) | 0.07 nM | 2 nM | –
27 | CN1CCN(c2cc(F)ccc2C2SC(CC(=O)N3CCC(N4CCc5ccccc5NC4=O)CC3)C(=O)N2CCC(C)(C)C)CC1 (configuration not stated) | 14 nM | 84 nM | –
28 | CC(C)(C)CCN1C(=O)C(CC(=O)N2CCC(N3Cc4ccccc4NC3=O)CC2)SC1c1ccc(F)cc1F (configuration not stated) | 30 nM | 190 nM | –
29 | O=C(CC1SC(c2ccccc2)N(CC2CCCO2)C1=O)N1CCC(N2Cc3ccccc3NC2=O)CC1 (configuration not stated) | 68 nM | 520 nM | –
30 | CC(C)(C)CCN1C(=O)C(CC(=O)N2CCC(N3CCc4ccccc4NC3=O)CC2)SC1c1ccccc1N1CCNCC1 (configuration not stated) | 1 nM | 33 nM | –
31 | CC(C)(C)CCN1C(=O)C(CC(=O)N2CCC(N3Cc4ccccc4NC3=O)CC2)SC1c1ccccc1N1CCC(O)CC1 (configuration not stated) | 18 nM | 44 nM | –
32 | CC(C)(C)CCN1C(=O)C(CC(=O)N2CCC(N3Cc4ccccc4NC3=O)CC2)SC1c1ccccc1-c1cccnc1 (configuration not stated) | 22 nM | 88 nM | –
33 | O=C(CC1SC(c2ccccc2)N(CC2CC2)C1=O)N1CCC(N2Cc3ccccc3NC2=O)CC1 (configuration not stated) | 45 nM | 840 nM | –
34 | CN1CCN(c2ccccc2C2SC(CC(=O)N3CCC(N4Cc5ccccc5NC4=O)CC3)C(=O)N2CCC(C)(C)C)CC1 (configuration not stated) | – | – | Cmax (Rattus norvegicus [11]): 260 ng/mL; AUC (Rattus norvegicus [12]): 1600 ng·h/mL; F (Rattus norvegicus [13]): 53%
35 | CC(C)(C)CCN1C(=O)C(CC(=O)N2CCC(N3Cc4ccccc4NC3=O)CC2)SC1c1ccccc1N1CCNCC1 (configuration not stated) | 2 nM | 60 nM | –
36 | CC(C)N1CCN(c2c(F)cccc2C2SC(CC(=O)N3CCC(N4CCc5ccccc5NC4=O)CC3)C(=O)N2CCC(C)(C)C)CC1 (configuration not stated) | 0.02 nM | 1 nM | Kp [3]: 1.51; Cmax (Rattus norvegicus [4]): 120 ng/mL; AUC (Rattus norvegicus [5]): 650 ng·h/mL; F (Rattus norvegicus [6]): 32%
37 | CN1CCN(c2cccc(F)c2C2SC(CC(=O)N3CCC(N4CCc5ccccc5NC4=O)CC3)C(=O)N2CCC(C)(C)C)CC1 (configuration not stated) | 1 nM | 65 nM | –
38 | O=C(CC1SC(c2ccccc2)N(c2ccccc2)C1=O)N1CCC(N2Cc3ccccc3NC2=O)CC1 (configuration not stated) | 806 nM | 2940 nM | –
39 | CC(C)CCN(Cc1cc(Br)c(O)c(Br)c1)C(=O)CCC(=O)N1CCC(N2Cc3ccccc3NC2=O)CC1 | 282 nM | 740 nM | –
40 | CC(C)(C)CCN1C(=O)C(CC(=O)N2CCC(N3Cc4ccccc4NC3=O)CC2)SC1c1ccccc1-n1ccnc1 (configuration not stated) | 7 nM | 86 nM | –
41 | CC(C)(C)CCN1C(=O)C(CC(=O)N2CCC(N3Cc4ccccc4NC3=O)CC2)SC1c1ccccc1F (configuration not stated) | 54 nM | 180 nM | –
42 | CC(C)(C)CCN1C(=O)C(CC(=O)N2CCC(N3Cc4ccccc4NC3=O)CC2)SC1c1cccc(F)c1F (configuration not stated) | 118 nM | 210 nM | –
43 | COCCN1C(=O)C(CC(=O)N2CCC(N3Cc4ccccc4NC3=O)CC2)SC1c1ccccc1 (configuration not stated) | 124 nM | 1220 nM | –
44 | O=C(CC1SC(c2ccccc2)N(CCc2ccccn2)C1=O)N1CCC(N2Cc3ccccc3NC2=O)CC1 (configuration not stated) | 202 nM | 1370 nM | –
45 | CC(C)(C)CCN1C(=O)C(CC(=O)N2CCC(N3Cc4ccccc4NC3=O)CC2)SC1c1ccccc1-c1ccncc1 (configuration not stated) | 20 nM | 99 nM | –
